Compound activity as filed in PubChem.
Rows were chosen to be rich in hits. Some 3.7% of all compounds tested hit in one or more screens of this group.
NPY Y2 blocker: NPY-Y2 (human) receptor antagonism | P49146 | NPY-Y2 expressing cells, antagonist mode | inhibition, % at 2.7 µM | 140,000 compounds, 0.99% hits;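 also: 0% = vehicle with agonist challenge and 100% = reference antagonist with challenge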
NPY Y1 blocker: blocks the human neuropeptide Y Y1 receptor; P25929; AID 1040; inhibition, % at 3.6 µM; 200,000 compounds, 1% hits; HEK293-CNG Y1 cells, membrane potential fluorescence; NPY at EC95, then isoproterenol;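 active = inhibition above the campaign mean inhibition of all tested compounds plus 3 SD, cut at about 20% in these data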;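 also: 0% = DMSO wells given NPY plus isoproterenol and 100% = isoproterenol alone without NPY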
Target sequence (P25929 whole entry, looked up): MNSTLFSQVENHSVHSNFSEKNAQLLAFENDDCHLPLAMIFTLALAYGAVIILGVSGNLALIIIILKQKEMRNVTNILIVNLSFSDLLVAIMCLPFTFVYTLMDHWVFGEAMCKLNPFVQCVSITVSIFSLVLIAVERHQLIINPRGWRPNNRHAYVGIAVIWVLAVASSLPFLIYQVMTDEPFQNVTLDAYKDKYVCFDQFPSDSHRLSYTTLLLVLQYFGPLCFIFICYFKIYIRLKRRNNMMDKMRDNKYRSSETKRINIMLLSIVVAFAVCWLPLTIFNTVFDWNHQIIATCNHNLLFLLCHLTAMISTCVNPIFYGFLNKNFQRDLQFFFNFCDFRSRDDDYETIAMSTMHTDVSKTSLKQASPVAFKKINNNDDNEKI
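Material: Y1- and CNG-channel-expressing HEK293 cells / Probe or stimulus: NPY 25 nM then isoproterenol 1 µM plus Ro 20-1724 25 µM / Doses: 3.6 µM single dose, DMSO 0.4% / Schedule: compound incubation 1 h at room temperature, readout 45 min post-stimulation / Signal: membrane potential fluorescence / Benchmarks: isoproterenol-only wells as full block versus NPY-plus-isoproterenol wells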
KCC2 mod: modulators of human KCC2 chloride dependent transport; Q9H2X9; KCC2 cells, thallium flux FluoZin-2 fluorescence; B-score of Tl+ flux slope (higher = more flux/activation; lower = inhibition) at 10 µM; 190,000 compounds, 2.2% hits; AID 1456;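 active = thallium flux slope and its plate-corrected score both differing from the plate sample mean at a set confidence after two filtering rounds, in either direction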;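 also: slope of fluorescence scaled to starting intensity during 10 to 20 s after thallium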
NPY2 pot ag: human NPY-Y2 potentiation or agonism, primary screen; P49146; 220,000 compounds, 0.45% hits; activation, % at 3.6 µM; AID 1359; cells expressing NPY-Y2, potentiator/agonist read-out; in the data active = activation above about 27%;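 also: cells stimulated with NPY near EC25 plus isoproterenol at EC100; 0% = vehicle plus submaximal agonist and 100% = vehicle plus saturating agonist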
Furin inh: blocks human furin protease activity; P09958; 220,000 compounds, 0.061% hits; AID 463115; inhibition, % at 20 µM or 30 µM; purified furin, fluorogenic substrate cleavage; in the data active = inhibition above about 25%
NPY-Y1 PAM-ag: potentiates or activates human NPY-Y1 receptor; AID 1304; NPY-Y1 expressing cells, potentiator/agonist activation; activation, % at 3.6 µM; 220,000 compounds, 0.37% hits; in the data active = activation above about 33%, passing the limit was not always enough;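 also: cells stimulated with NPY at EC10 then isoproterenol at EC100; 0% = low agonist plus stimulus and 100% = saturating agonist plus stimulus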
NPY-Y1 ant conf: confirmation of human neuropeptide Y receptor Y1 antagonists | shares compounds with NPY Y1 blocker | HEK293-CNG NPY-Y1, membrane potential fluorescence, cAMP; NPY challenge against isoproterenol-raised cAMP | inhibition, % at 3.6 µM | 1,200 compounds, 21% hits; in the data active = inhibition above about 20%;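 also: 0% = vehicle with agonist plus stimulus and 100% = stimulus alone without agonist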
NPY2 antag ctr: antagonizes human NPY-Y2, counter-screen to NPY-Y1 antagonists; HEK293 NPY-Y2 CNG membrane potential fluorescence, antagonism; cells given NPY, then isoproterenol; 1,200 compounds, 28% hits; AID 1255; inhibition, % at 3.6 µM; shares compounds with NPY Y1 blocker;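 also: 0% = DMSO with agonist challenge and 100% = reference antagonist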
Starred values were filed as active, the others as inactive; · = no result shown. Rule as the data show it, unless noted: active = inhibition above about 17%; inactive = the rest.

SMILES	NPY Y2 blocker	NPY Y1 blocker	KCC2 mod	NPY2 pot ag	Furin inh	NPY-Y1 PAM-ag	NPY-Y1 ant conf	NPY2 antag ctr
C=CCN(C(=O)CSc1nc2ccsc2c(=O)n1Cc1ccccn1)c1ccccc1	·	2	-1	3	-28	7	·	·
COC(=O)C1=CN(CCOC23CC4CC(CC(C4)C2)C3)C=C(C(=O)OC)C1c1ccsc1	·	31*	-0.025	-39	-32	-23	41*	24*
Cc1cc(C)c(C#N)c(SCC(=O)c2cc(C)n(CCc3ccccc3)c2C)n1	1	24*	-0.94	4	-8	-10	10	11
Cc1ccc(NC(=O)Cn2cnc3c(nnn3Cc3ccc(F)cc3)c2=O)cc1	·	5	0.7	-5	-13	9	·	·
CN(C)/C=C/C(=O)c1nnn(C2CCCCC2)c1NC1CCCCC1	14	22*	·	8	-14	-32	-3	9
O=[N+]([O-])c1ccc(C2CCCC/C2=N\OCc2cccc(F)c2)c([N+](=O)[O-])c1 (configuration not stated)	0	31*	-0.28	-12	-11	-37	11	11
CN(Cc1cn(-c2ccccc2)nc1-c1cc2ccccc2o1)C(=O)CCC(=O)O	·	-5	·	-5	-3	-19	·	·
O=C1N(Cc2cccc(Cl)c2)C[C@@H]2C[C@@H](c3ccco3)N3CCC[C@@]123	·	22*	0.029	-15	-31	3	12	6
Cc1c(NC(=O)c2cccc(-c3cc4ccccc4oc3=O)c2)cccc1-c1nc2ncccc2o1	5	7	-0.92	1	-18	-20	·	·
CCN(CC)CCN(C(=O)Cn1nnc(-c2ccc(C)o2)n1)C(C(=O)NC(C)(C)C)c1cccs1 (configuration not stated)	·	45*	·	-53	-19	-60	21*	34*
CC(C)OC(=O)c1cc2c(ccn2-c2ccc(F)cc2)n1CC(=O)N1CCN(C(=O)c2ccco2)CC1	·	·	·	15	-13	29	·	·
O=C(Nc1nc(-c2cccc([N+](=O)[O-])c2)cs1)C(c1ccccc1)c1ccccc1	2	-1	0.31	-3	-15	-11	·	·
CCOC(=O)CNC(c1ccccc1)c1cc(Br)ccc1NC(C)=O (configuration not stated)	·	47*	·	-17	-21	-39	5	7
FC(F)(F)COc1nc(OCC(F)(F)F)nc(N2CCN(c3ccccc3)CC2)n1	9	28*	-0.83	-10	-15	-13	9	8
CCN(CC)C(=O)CSc1nc2c(sc(=S)n2Cc2ccco2)c(=O)n1-c1ccccc1	9	27*	-2.2	-53	1	2	3	5
COC(=O)c1ccc(NC(=S)NN2CCCCC2c2cccnc2)cc1 (configuration not stated)	·	·	-0.9	8	-13	7	·	·
Cc1noc(C)c1C(=O)NCc1ccccc1F	·	-4	0.87	0	-30	16	·	·
Cc1cccc2sc(NNC(=O)c3cc(-c4cccs4)nc4ccccc34)nc12	3	4	-0.017	-5	-14	-15	·	·
Cc1nnc(NC(=O)C2CCCO2)s1 (configuration not stated)	0	3	-0.11	8	-18	2	·	·
CC1(C)c2ccccc2-n2c1cc1oc(=O)cc(O)c1c2=O	·	·	-2.1	2	-22	4	·	·
C=CCN(C(=O)CSc1nc2c(sc3ccccc32)c(=O)n1CCN(CC)CC)c1ccccc1	·	23*	-0.51	-9	-29	-17	44*	65*
O=C(/C=C/c1cccs1)Nc1ccc(Br)cn1	3	13	0.53	-13	-5	-23	·	·
COc1nc(N)c(S(=O)(=O)c2ccccc2)cc1C#N	1	5	·	3	-25	4	·	·
Cc1cccc(C)c1NC(=S)NCc1ccncc1	·	·	0.86	-3	-20	0	·	·
CCC/C=C(\CCC)C(NC(=O)OCC(C)C)c1ccc(C(=O)OC)cc1 (configuration not stated)	14	22*	0.81	-7	5	-41	27*	26*
SMILES	NPY Y2 blocker	NPY Y1 blocker	KCC2 mod	NPY2 pot ag	Furin inh	NPY-Y1 PAM-ag	NPY-Y1 ant conf	NPY2 antag ctr
COc1ccccc1NC(=O)C1CCCN(c2nc(C)cc(C)n2)C1 (configuration not stated)	4	7	-0.72	-25	5	-32	·	·
CCCCn1c(SCC(=O)NC(C)CC)nc2ccc(N3CCOCC3)cc2c1=O (configuration not stated)	2	23*	·	8	-17	5	-1	3
Cc1ccc(NC(=S)NCCO)c(C)c1	0	-3	·	6	-20	2	·	·
Cc1cccc(NC(=O)C2C3CCC4C(CCC32)C4(Cl)Cl)c1 (configuration not stated)	16	28*	0.29	-1	-18	-8	15	6
Cc1ccc(C(c2nnnn2CCc2ccccc2)N2CCSCC2)cc1 (configuration not stated)	10	21*	-3.5	2	-24	3	10	4
CCOc1ccccc1-c1nn2c(Cc3ccccc3)nnc2s1	10	52*	-2.8	-19	-1	-74	32*	59*
Cc1cc(NC(=O)/C=C/c2ccccc2)c(C(C)C)cc1O	·	28*	-0.89	-18	-18	-17	25*	24*
CC1(c2ccc(OC(F)F)cc2)NC(=O)N(/N=C/c2c(O)ccc3ccccc23)C1=O (configuration not stated)	6	-2	2.4	10	0	-6	·	·
COc1ccc(C(=O)CSc2ccc(-c3ccc(C)cc3)nn2)cc1	9	25*	0.72	4	-6	-5	7	6
Cc1ccc(C)c(S(=O)(=O)N2CCN(CC(=O)Nc3ccc4c(c3)CCC4)CC2)c1	3	-2	-0.16	1	-6	2	·	·
COc1cc(/C=N/Nc2nc3ccccc3s2)cc([N+](=O)[O-])c1O	·	·	-2.2	-9	-12	3	·	·
CCC(C)(C(=O)NC1CCCCC1)N(Cc1cccs1)C(=O)c1ccccn1 (configuration not stated)	·	22*	-0.41	2	-27	-5	5	7
COc1ccc(C2=NOC(C(=O)NCc3ccc(F)cc3)C2)cc1 (configuration not stated)	6	41*	-0.23	-10	-18	-23	5	17
COC(=O)Nc1nc(-c2ccccc2)c(C(=O)c2ccc(Cl)cc2)s1	6	6	0.42	-24	-9	-13	·	·
